These results are taken from ChEMBL document CHEMBL3352770, “Click chemistry inspired synthesis and bioevaluation of novel triazolyl derivatives of osthol as potent cytotoxic agents” (Eur J Med Chem, 2014).

For assay [1], the system named is COLO 205. The assay is described as follows: Cytotoxicity against human COLO205 cells after 24 hrs by MTT assay. The following applies: COLO 205, 24 h. It is filed as functional, cell-based. In outline:
(§1)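 Cells kept in DMEM with 10% foetal calf serum, penicillin and streptomycin, at 37 °C under 5% CO2. For assays serum lowered to 3%. Cells treated with test material at 0.04–60 µM for 24 h, then MTT (250 µg/mL) for 3 h. Formazan OD read at 570 nm. IC50 by non-linear regression, mean of triplicates. BEZ-235 as positive control.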

The nature of assay [2]: Cytotoxicity against human HCT116 cells after 24 hrs by MTT assay. The assay is classed as functional, cell-based. The following applies: HCT-116, 24 h. In outline:
as §1

The next assay has as its system T47D. As to the kind of experiment: Cytotoxicity against human T47D cells after 24 hrs by MTT assay. The assay is classed as functional, cell-based. An outline of the steps: as §1
A short description of assay [3]: Cytotoxicity against human NCI-H322 cells after 24 hrs by MTT assay. The settings on record: NCI-H322, 24 h. It is filed as functional, cell-based. In outline:
as §1

Another assay has as its system A549. As to the kind of experiment: Cytotoxicity against human A549 cells after 24 hrs by MTT assay. The assay is classed as functional, cell-based. The settings on record: A549, 24 h. An outline of the steps: as §1
The test system of another assay is A-431. As to the kind of experiment: Cytotoxicity against human A431 cells after 24 hrs by MTT assay. The assay is classed as functional, cell-based. The following applies: A-431, 24 h. In outline: as §1
Assay [4] in a line: Cytotoxicity against human PC3 cells after 24 hrs by MTT assay. The assay is classed as functional, cell-based. The settings on record: PC-3, 24 h. In outline:
as §1

Assay [5] concerns COLO 205. As to the kind of experiment: Induction of apoptosis in human COLO205 cells assessed as accumulation at subG1 phase at 1 uM after 48 hrs by propidium iodide staining based flow cytometry (reference value: 12%). It is filed as functional.
In assay [6] the test system is COLO 205. As to the kind of experiment: Induction of cell cycle arrest in human COLO205 cells assessed as accumulation at G1 phase at 1 uM after 48 hrs by propidium iodide staining based flow cytometry (reference value: 45.7%). The assay is classed as functional.
For assay [7], the system named is COLO 205. The assay is described as follows: Induction of cell cycle arrest in human COLO205 cells assessed as accumulation at S phase at 1 uM after 48 hrs by propidium iodide staining based flow cytometry (reference value: 13.8%). The assay is classed as functional.
In assay [8] the test system is COLO 205. As to the kind of experiment: Induction of cell cycle arrest in human COLO205 cells assessed as accumulation at G2 phase at 1 uM after 48 hrs by propidium iodide staining based flow cytometry (reference value: 13.2%). The assay is classed as functional.
In assay [9] the test system is COLO 205. As to the kind of experiment: Induction of mitochondrial membrane potential loss in human COLO205 cells at 1 uM after 48 hrs by Rh-123 staining based flow cytometry (reference value: 12.4%). It is filed as functional.

SMILES strings stand for the structures.

Turning to `COc1ccc(/C=C\C(=O)O)c(OCc2cn(-c3ccc(NC(=O)c4ccccc4)cc3)nn2)c1CC=C(C)C`, the IC50 in the assay with COLO 205 [1] came to 20.3 µM; in assay [2] it was 16.4 µM; in the assay with T47D, 23.3 µM; in assay [3], 17.2 µM; in the assay with A549, 42.7 µM; with A-431 it was 21.2 µM.

As to `COc1cccc(-n2cc(COc3c(/C=C\C(=O)O)ccc(OC)c3CC=C(C)C)nn2)c1`, the concentration for half-maximal inhibition (IC50) in [2] was determined as 21.6 µM; with T47D, 20.4 µM; in assay [3], 25.2 µM; in the assay with A549 it was 42.7 µM; in the assay on A-431 it was 23.2 µM.

For `COc1ccc(-n2cc(COc3c(/C=C\C(=O)O)ccc(OC)c3CC=C(C)C)nn2)cc1`, the IC50 in assay [2] is 8.7 µM; in the assay with A549, 10.2 µM.

With `COc1ccc(/C=C\C(=O)O)c(OCc2cn(-c3ccccc3I)nn2)c1CC=C(C)C`, the IC50 amounted to 23.1 µM in assay [2], 42.3 µM in assay [3], 2.2 µM in the assay with A549 and 32.7 µM in the assay on A-431.

Take `COc1ccc(/C=C\C(=O)O)c(OCc2cn(-c3ccccc3)nn2)c1CC=C(C)C`: the concentration for half-maximal inhibition (IC50) in the assay on COLO 205 [1] is 32.3 µM; in assay [2], 26 µM; in the assay on T47D it was 34.1 µM; in assay [3], 29.2 µM; in the assay on A549, 40.5 µM; in assay [4], 35 µM. The compound further showed an IC50 with A-431 of 21.2 µM.

`COc1ccc(/C=C\C(=O)O)c(OCc2cn(CC(O)c3ccccc3)nn2)c1CC=C(C)C` (stereo not given): the half-maximal inhibitory concentration (IC50) with COLO 205 [1] is 43 µM; in assay [2] it was 45.3 µM; in the assay on T47D it was 17.3 µM; in assay [3], 35.4 µM; in assay [4] it was 14.2 µM.

Consider `COc1ccc(/C=C\C(=O)O)c(OCc2cn(-c3ccc4c(c3)OCO4)nn2)c1CC=C(C)C`, for which the half-maximal inhibitory concentration (IC50) in [2] stood at 20.4 µM; with T47D, 13.2 µM; in [3], 22.7 µM; with A549 it was 19.4 µM; in assay [4] it was 32 µM; with A-431, 23.1 µM.

As to `COc1ccc(/C=C\C(=O)O)c(OCc2cn(-c3ccccc3C(=O)N3CCC(O)C3)nn2)c1CC=C(C)C` (stereo not given), the IC50 stood at 25.4 µM in the assay on COLO 205 [1]; 32 µM in assay [2]; 13.4 µM with T47D; 36.2 µM in [4]; 31.5 µM with A-431.

With `COc1ccc(/C=C\C(=O)O)c(OCc2cn(-c3ccc(C#N)cc3)nn2)c1CC=C(C)C`, the IC50 with COLO 205 [1] stood at 32 µM; in [2] it was 21 µM; in the assay with T47D, 10.2 µM; in assay [3], 18.6 µM; in the assay with A549, 42.2 µM; with A-431 it was 23 µM.

For the compound `COc1ccc(/C=C\C(=O)O)c(OCc2cn(-c3cccc([N+](=O)[O-])c3)nn2)c1CC=C(C)C`, the IC50 with COLO 205 [1] came out at 6.9 µM; in [2], 27.3 µM; in the assay with T47D, 15.4 µM; in assay [3] it was 43.2 µM; in assay [4] it was 42.1 µM; in the assay on A-431, 18.4 µM.

With `COc1ccc(/C=C\C(=O)O)c(OCc2cn(-c3ccc(NC(C)=O)cc3)nn2)c1CC=C(C)C`, the IC50 in the assay on COLO 205 [1] was found to be 22.6 µM; in the assay with T47D, 17.4 µM; in assay [3], 45.7 µM; with A-431, 23.4 µM.

As for `COc1ccc(/C=C\C(=O)O)c(OCc2cn(-c3ccccc3C#N)nn2)c1CC=C(C)C`, the IC50 was 3.2 µM in the assay with COLO 205 [1]; 38.3 µM in assay [2]; 8.8 µM in the assay with T47D; 14.4 µM in assay [3]; 38.6 µM with A549; 10.3 µM in the assay on A-431.

As for `COc1ccc(/C=C\C(=O)O)c(OCc2cn(-c3ccc(CO)cc3)nn2)c1CC=C(C)C`, the IC50 was determined as 19.3 µM with COLO 205 [1]; 31.7 µM in [2]; 40 µM in the assay on T47D; 27.1 µM in assay [3]; 28.3 µM in assay [4]; 16.4 µM in the assay with A-431.

For the compound `COc1ccc(/C=C\C(=O)O)c(OCc2cn(-c3cccnc3Cl)nn2)c1CC=C(C)C`, the IC50 in assay [2] was found to be 23 µM; in assay [3] it was 42.2 µM; with A549 it was 5.6 µM; in the assay on A-431, 32.6 µM.

`COc1ccc(/C=C\C(=O)O)c(OCc2cn(P(=O)(Oc3ccccc3)Oc3ccccc3)nn2)c1CC=C(C)C`: the half-inhibitory concentration (IC50) in assay [2] was 35.5 µM; with T47D, 30.6 µM; in [4], 36.2 µM; in the assay on A-431, 43.3 µM.

With `COc1ccc2ccc(=O)oc2c1CC=C(C)C` [OSTHOLE], the half-inhibitory concentration (IC50) with COLO 205 [1] is greater than 60 µM; in assay [2], 30.2 µM; with T47D, 42.4 µM; in assay [3], 30.9 µM; in the assay on A549, 46.2 µM; in assay [4] it was 24.8 µM. The same compound registered a half-maximal inhibitory concentration (IC50) in the assay on A-431 of 23.2 µM.

For the compound `Cn1c(=O)n(-c2ccc(C(C)(C)C#N)cc2)c2c3cc(-c4cnc5ccccc5c4)ccc3ncc21` [DACTOLISIB], the IC50 in [2] was found to be 0.044 µM; with T47D, 11.2 µM; in assay [3] it was 10.3 µM; in [4], 12.3 µM; in the assay on A-431, 12.5 µM.

For `COc1ccccc1-n1cc(COc2c(/C=C\C(=O)O)ccc(OC)c2CC=C(C)C)nn1`, the IC50 amounted to 12.2 µM in the assay on COLO 205 [1]; 32.2 µM in assay [2]; 41.5 µM in assay [3]; 43 µM in the assay on A549; 32.6 µM with A-431.

As for `COc1ccc(/C=C\C(=O)O)c(OCc2cn(-c3nc4ccccc4s3)nn2)c1CC=C(C)C`, the IC50 was 20.2 µM in the assay with COLO 205 [1]; 16.4 µM in assay [2]; 17.2 µM in the assay with T47D; 23 µM in assay [3]; 42.1 µM in the assay with A549; 20.8 µM with A-431.

As to `COc1ccc(/C=C\C(=O)O)c(OCc2cn(-c3ccccc3F)nn2)c1CC=C(C)C`, the half-maximal inhibitory concentration (IC50) came out at 14.5 µM with COLO 205 [1]; 11 µM with T47D; 45.6 µM in assay [3]; 24.2 µM in assay [4]; 12.4 µM in the assay with A-431.

As for `COc1ccc(/C=C\C(=O)O)c(OCc2cn(-c3cccc(C#N)c3)nn2)c1CC=C(C)C`, the IC50 was 26.8 µM in the assay on COLO 205 [1]; 35.3 µM in assay [2]; 19.2 µM in the assay with T47D; 26.5 µM in assay [3]; 45.5 µM in assay [4]; 22.9 µM in the assay on A-431.

`CC[C@@]1(O)C(=O)OCc2c1cc1n(c2=O)Cc2cc3ccccc3nc2-1` [CAMPTOTHECIN]: the Activity came to 69.4% in the assay with COLO 205 [5]; 11% in the assay with COLO 205 [6]; 4.9% with COLO 205 [7]; 2.2% in the assay with COLO 205 [8]; 30.8% in the assay with COLO 205 [9].
